# Reference: ChEMBL document CHEMBL1148331, “Aziridinyldinitrobenzamides: synthesis and structure-activity relationships for activation by E. coli nitroreductase” (J Med Chem, 2004)
# pIC50: −log10 of the molar value.
# Tests used:
# WiDr-NTR = experiment: Growth inhibitory potency against NTR-Transfected (nitroreductase) human colon cell line known as WiDr-NTRneo cell line; format: functional, cell-based
# Summary of the method: (§1)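 Log-phase cells were seeded in αMEM with 5% FBS at 50–800 cells/well and grown for 18 h. Prodrug was added from DMSO stock diluted in medium and left for 18 h, then washed out. Regrowth lasted 3 days for V79 and EMT6 lines and 4 days for WiDr and Skov3 lines. Cell density was read by sulforhodamine B staining. IC50 was interpolated as 50% of control absorbance on the same plate. Ratio = IC50 of parental (NTR-ve) line / IC50 of NTR-transfected line.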
# Mus musculus [1] = experiment: In vivo median growth delay against CD-1 nude mice bearing WiDr-nitroreductase tumors at a dose 200 (umol/kg); format: functional
# WiDr [2] = experiment: Effective concentration of 10% cell survival for targets in WiDr MCL (multicellular layer) grown from targets; format: functional, Homo sapiens
# Summary of the method: (§2)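 WiDr multicellular layers were grown on collagen-coated inserts for 6 days. Cocultures held 10% WiDr-NTRneo activators and 90% WiDr targets; the other layers held targets only. Layers were exposed to prodrug over a range of concentrations for 5 h at 37 °C, stirred, under 5% CO2/95% O2. Cells were plated clonogenically, with activators selected in 0.3 mg/mL G418. After 14 days, colonies of more than 50 cells were counted and the concentration giving 10% survival was derived.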
# V79 [3] = experiment: Effective concentration of 10% cell survival for targets in V79 MCL (multicellular layer) grown from targets; format: functional, Cricetulus griseus
# Summary of the method: (§3)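 V79 multicellular layers were grown on collagen-coated microporous inserts for 3 days, stirred, under 5% CO2/air. Cocultures held 3% V79-NTRpuro activators and 97% V79oua targets; the other layers held targets only. Layers were exposed to prodrug over a concentration range for 5 h at 37 °C under 5% CO2/95% O2. Cells were then plated clonogenically in 1 mM ouabain (targets) or 15 µM puromycin (activators). After 6 days, colonies of more than 50 cells were counted and the concentration giving 10% survival was taken.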
# [4] = Ratio of growth inhibition of NTR-transfected human colon cell line to that of parental cell line (IC50 (NTR-)/IC50 (NTR+); format: functional; summary of the method: as §1
# Mus musculus [5] = experiment: In vivo activity against WiDr-nitroreductase tumors in mice at a dose of 200 (umol/kg); 31/53; format: functional
# WiDr [6] = experiment: Effective concentration of 10% cell survival for activators in WiDr MCL (multicellular layer) cocultures; format: functional, Homo sapiens; summary of the method: as §2
# SK-OV-3 [7] = experiment: Growth inhibitory potency against NTR-Transfected (nitroreductase) human ovarian cell line known as SKOV3-NTR neo cell line; format: functional, cell-based; summary of the method: as §1
# EMT6 [8] = experiment: Ratio of growth inhibition of NTR-transfected mouse mammary cell line to that of parental cell line (IC50 (NTR-)/IC50 (NTR+); format: functional; summary of the method: as §1
# [9] = Partition coefficient (logP); format: physicochemical; conditions: octanol/water
# Summary of the method: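 Partition measured between n-octanol and water.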
# Mus musculus [10] = experiment: In vivo activity against WiDr-nitroreductase tumors in mice at a dose of 200 (umol/kg); 12/53; format: functional
# SK-OV-3 [11] = experiment: Ratio of growth inhibition of NTR-transfected human ovarian cell line to that of parental cell line (IC50 (NTR-)/IC50 (NTR+); format: functional; summary of the method: as §1
# WiDr [12] = experiment: Effective concentration of 10% cell survival for targets in WiDr MCL (multicellular layer) cocultures; format: functional, Homo sapiens; summary of the method: as §2
# V79 [13] = experiment: Effective concentration of 10% cell survival for activators in V79 MCL (multicellular layer) cocultures; format: functional, Cricetulus griseus; summary of the method: as §3
# V79 [14] = experiment: Effective concentration of 10% cell survival for targets in V79 MCL (multicellular layer) cocultures; format: functional, Cricetulus griseus; summary of the method: as §3
# EMT6 [15] = experiment: Growth inhibitory potency against NTR-Transfected (nitroreductase) mouse mammary cell line known as EMT6-NTRpuro cell line; format: functional, cell-based; summary of the method: as §1
# [16] = Solubility in culture medium; format: physicochemical
# Summary of the method: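 Solubility limit (mM) determined in cell culture medium.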
# V79 [17] = experiment: Growth inhibitory potency against NTR-Transfected (nitroreductase) chinese hamster fibroblast known as V79-NTRpuro cell line; format: functional, cell-based; conditions: Cricetulus griseus; summary of the method: as §1
# Mus musculus [18] = experiment: In vivo activity against WiDr-nitroreductase tumors in mice at a dose of 178 (umol/kg); 2/7; format: functional
# Mus musculus [19] = experiment: In vivo activity against WiDr-nitroreductase tumors in mice at a dose of 178 (umol/kg); 1/7; format: functional
# Mus musculus [20] = experiment: In vivo median growth delay against CD-1 nude mice bearing WiDr-nitroreductase tumors at a dose 178 (umol/kg); format: functional
# Mus musculus [21] = experiment: In vivo activity against WiDr-nitroreductase tumors in mice at a dose of 1000 (umol/kg); 1/7; format: functional
# Mus musculus [22] = experiment: In vivo activity against WiDr-nitroreductase tumors in mice at a dose of 1000 (umol/kg); 0/6; format: functional
# Mus musculus [23] = experiment: In vivo median growth delay against CD-1 nude mice bearing WiDr-nitroreductase tumors at a dose 1000 (umol/kg); format: functional
# Mus musculus [24] = experiment: In vivo activity against WiDr-nitroreductase tumors in mice at a dose of 1000 (umol/kg); 2/7; format: functional
# Mus musculus [25] = experiment: In vivo median growth delay against CD-1 nude mice bearing WiDr-nitroreductase tumors at a dose 750 (umol/kg); format: functional
# Mus musculus [26] = experiment: In vivo activity against WiDr-nitroreductase tumors in mice at a dose of 750 (umol/kg); 0/7; format: functional
# Mus musculus [27] = experiment: In vivo activity against WiDr-nitroreductase tumors in mice at a dose of 750 (umol/kg); 1/7; format: functional
# Mus musculus [28] = experiment: In vivo activity against WiDr-nitroreductase tumors in mice at a dose of 178 (umol/kg); 4/7; format: functional
# Mus musculus [29] = experiment: In vivo activity against WiDr-nitroreductase tumors in mice at a dose of 178 (umol/kg); 0/3; format: functional
# Mus musculus [30] = experiment: In vivo activity against WiDr-nitroreductase tumors in mice at a dose of 300 (umol/kg); 0/7; format: functional
# Mus musculus [31] = experiment: In vivo median growth delay against CD-1 nude mice bearing WiDr-nitroreductase tumors at a dose 300 (umol/kg); format: functional
# Mus musculus [32] = experiment: In vivo activity against WiDr-nitroreductase tumors in mice at a dose of 300 (umol/kg); 1/7; format: functional
SMILES,pIC50 (WiDr-NTR),Ratio [4],pIC50 (SK-OV-3 [7]),Ratio (EMT6 [8]),Ratio (SK-OV-3 [11]),pIC50 (EMT6 [15]),solubility [16],logP ([9]; read-out: logP),pIC50 (V79 [17]),further results
NC(=O)c1cc(N2CC2)c([N+](=O)[O-])cc1[N+](=O)[O-] [TRETAZICAR],5.94,51.1,6.19,947,317,–,–,–,–,Growth delay (Mus musculus [1]): >87 days; T (WiDr [2]): 513 µM; T (V79 [3]): 1400 µM; Cures (Mus musculus [5]): 31; Ac (WiDr [6]): 33 µM; logP [9]: 0.14; Deaths (Mus musculus [10]): 12; Tc (WiDr [12]): 252 µM; Ac (V79 [13]): 23 µM; Tc (V79 [14]): 173 µM
NC(=O)c1cc(N2CC2)ccc1[N+](=O)[O-],4.05,–,–,–,–,4.17,3400 µM,0.7,4.09,–
CC(=O)CCNC(=O)c1cc(N2CC2)c([N+](=O)[O-])cc1[N+](=O)[O-],5.59,63.6,5.60,1520,270,6.51,800 µM,0.56,6.48,T (V79 [3]): 1900 µM; Ac (V79 [13]): 20 µM; Tc (V79 [14]): 200 µM
O=C(NCCCCN1CCOCC1)c1cc(N2CC2)c([N+](=O)[O-])cc1[N+](=O)[O-],6.51,93,6.52,12170,513,7.22,5600 µM,-0.48,6.68,–
CS(=O)(=O)c1cc([N+](=O)[O-])c(N2CC2)cc1C(N)=O,4.59,33,5.20,125,160,5.44,880 µM,-0.41,5.06,Deaths (Mus musculus [18]): 2; Cures (Mus musculus [19]): 1; Growth delay (Mus musculus [20]): 17 days
O=C(NCC(O)CO)c1cc([N+](=O)[O-])cc([N+](=O)[O-])c1N1CC1 (configuration not stated),4.90,71,5.14,252,185,5.36,2500 µM,-0.15,5.21,Deaths (Mus musculus [21]): 1; Cures (Mus musculus [22]): 0; Growth delay (Mus musculus [23]): 8 days
O=C(NCC(O)CO)c1cc(N2CC2)c([N+](=O)[O-])cc1[N+](=O)[O-] (configuration not stated),5.43,49,5.64,86.5,83.7,5.96,22000 µM,-1.04,6.15,Cures (Mus musculus [24]): 2; T (WiDr [2]): 540 µM; Deaths (Mus musculus [21]): 1; T (V79 [3]): 1595 µM; Growth delay (Mus musculus [23]): >86 days; Ac (WiDr [6]): 28 µM; Tc (WiDr [12]): 320 µM; Ac (V79 [13]): 26 µM; Tc (V79 [14]): 840 µM
NC(=O)c1ccc([N+](=O)[O-])c(N2CC2)c1,4.20,1.6,4.21,2.8,1.6,4.38,430 µM,0.47,4.21,–
NC(=O)c1cc([N+](=O)[O-])cc([N+](=O)[O-])c1N1CC1,4.89,85,5.21,627,281,5.89,1300 µM,0.34,5.92,Growth delay (Mus musculus [25]): 47 days; T (V79 [3]): >2000 µM; Deaths (Mus musculus [26]): 0; Ac (V79 [13]): 450 µM; Cures (Mus musculus [27]): 1; Tc (V79 [14]): >2000 µM
NC(=O)c1cc([N+](=O)[O-])c(N2CC2)c([N+](=O)[O-])c1,< 4.70,–,< 4.70,–,–,< 4.70,40 µM,0.59,< 4.70,–
CS(=O)(=O)c1cc([N+](=O)[O-])c(N2CC2)cc1C(=O)NCC(O)CO (configuration not stated),3.55,10,3.80,32,26,4.07,4150 µM,-0.96,3.88,–
O=C(NCCN1CCOCC1)c1cc([N+](=O)[O-])cc([N+](=O)[O-])c1N1CC1,4.74,32,4.96,177,>72,5.47,350 µM,0.11,5.14,Deaths (Mus musculus [28]): 4; Cures (Mus musculus [29]): 0; Growth delay (Mus musculus [20]): -1 days
O=C(NCCCN1CCOCC1)c1cc(N2CC2)c([N+](=O)[O-])cc1[N+](=O)[O-],6.62,122,6.82,3310,732,7.40,1600 µM,-1.05,7.32,–
CS(=O)(=O)c1cc([N+](=O)[O-])c(C(N)=O)cc1N1CC1,4.66,10,4.66,25,19,4.96,780 µM,-0.3,4.40,–
O=C(NCCn1ccnc1)c1cc(N2CC2)c([N+](=O)[O-])cc1[N+](=O)[O-],5.96,41.5,6.24,278,105,6.54,1100 µM,-0.48,6.51,–
O=C(NCCN1CCOCC1)c1cc(N2CC2)c([N+](=O)[O-])cc1[N+](=O)[O-],6.14,183,6.35,4020,1100,7.28,1800 µM,0.31,6.82,T (WiDr [2]): 680 µM; T (V79 [3]): 1600 µM; Deaths (Mus musculus [30]): 0; Ac (WiDr [6]): 8.5 µM; Growth delay (Mus musculus [31]): 35 days; Cures (Mus musculus [32]): 1; Tc (WiDr [12]): 105 µM; Ac (V79 [13]): 11.5 µM; Tc (V79 [14]): 470 µM
CN(CCN1CCOCC1)C(=O)c1cc(N2CC2)c([N+](=O)[O-])cc1[N+](=O)[O-],5.09,21,4.89,309,46,5.74,3300 µM,-0.26,5.74,–
NC(=O)c1c([N+](=O)[O-])ccc(N2CC2)c1[N+](=O)[O-],4.24,5.9,4.18,9.2,9.6,4.57,2700 µM,-0.17,3.87,–
